Data published in ChEMBL document CHEMBL1127665, “Synthesis and antibacterial activity of new quinolones containing a 7-[3-(1-amino-1-methylethyl)-1-pyrrolidinyl] moiety. Gram-positive agents with excellent oral activity and low side-effect potential” (J Med Chem, 1994).
In brackets after ≈: the same amount, converted by molar mass.

Tests used:
[1] = test system: Klebsiella pneumoniae; assay: Minimum inhibitory concentration against Klebsiella pneumoniae MGH-2; assay type: functional
Procedure, shortened: (§1)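 Tested by microtitration against a panel of 10 Gram-positive and Gram-negative organisms. MIC is reported in μg/mL.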

[2] = test system: Streptococcus pneumoniae; assay: Minimum inhibitory concentration tested against Streptococcus pneumoniae SV-1; assay type: functional; procedure, shortened: as §1
[3] = test system: Mus musculus; assay: In vivo antibacterial activity against Streptococcus pyogenes after following subcutaneous administration; assay type: functional; details: sc, read-out: PD50
Procedure, shortened: (§2)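 Acute lethal systemic infection in female Charles River CD-1 mice. Compound given orally or subcutaneously. Potency expressed as median protective dose (PD50, mg/kg), the dose preventing death in 50% of animals.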

[4] = test system: Enterococcus faecalis; assay: Minimum inhibitory concentration against Streptococcus faecalis MGH-2; assay type: functional; procedure, shortened: as §1
[5] = test system: Mus musculus; assay: In vivo antibacterial activity against Escherichia coli after following subcutaneous administration; assay type: functional; details: sc, read-out: PD50; procedure, shortened: as §2
[6] = test system: Escherichia coli; assay: Minimum inhibitory concentration against Escherichia coli Vogel; assay type: functional; procedure, shortened: as §1
[7] = test system: Mus musculus; assay: In vivo antibacterial activity against Escherichia coli after following oral administration; assay type: functional; details: read-out: PD50; procedure, shortened: as §2
[8] = test system: Enterobacter cloacae; assay: Minimum inhibitory concentration against Enterobacter cloacae MA 2646; assay type: functional
[9] = test system: Pseudomonas aeruginosa; assay: Minimum inhibitory concentration against U1-18 cell line from Pseudomonas aeruginosa; assay type: functional; procedure, shortened: as §1
[10] = test system: Staphylococcus aureus; assay: Minimum inhibitory concentration against Staphylococcus aureus UC-76; assay type: functional; procedure, shortened: as §1
[11] = test system: Streptococcus pyogenes; assay: Minimum inhibitory concentration against Streptococcus pyogenes C203; assay type: functional; procedure, shortened: as §1
[12] = test system: Staphylococcus aureus; assay: Minimum inhibitory concentration against Staphylococcus aureus H 228; assay type: functional; procedure, shortened: as §1
[13] = test system: Mus musculus; assay: In vivo antibacterial activity against Streptococcus pyogenes after following oral administration; assay type: functional; details: read-out: PD50; procedure, shortened: as §2
[14] = test system: Providencia rettgeri; assay: Minimum inhibitory concentration against M1771 strain of Providencia rettgeri; assay type: functional; procedure, shortened: as §1
[15] = test system: V79; assay: Clonogenic cytotoxicity against Hamster V-79 cells; assay type: cell-based; details: Cricetulus griseus
[16] = The no effect dose (NED) for phototoxicity in mouse; assay type: organism-based; details: in vivo, read-out: NED
Procedure, shortened: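 Female CD-1 mice were depilated and dosed orally, with five animals per dose plus controls. After each dose the mice were exposed to UVA for 3 h. This was repeated daily for 4 days. Any redness or erythema relative to control was scored positive. The value is the highest dose producing no effect, in mg/kg.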

Compound	MIC [1] [µg/mL]	MIC [2] [µg/mL]	ED50 [3] [mg/kg]	MIC [4] [µg/mL]	ED50 [5] [mg/kg]	MIC [6] [µg/mL]	ED50 [7] [mg/kg]	MIC [8] [µg/mL]	MIC [9] [µg/mL]	MIC [10] [µg/mL]	MIC [11] [µg/mL]	MIC [12] [µg/mL]	ED50 [13] [mg/kg]	MIC [14] [µg/mL]	IC50 [15] [µg/mL]	NOAEL [16] [mg/kg]
NCC1CCN(c2c(F)cc3c(=O)c(C(=O)O)cn(C4CC4)c3c2Cl)C1 (stereo not given)	0.05 (≈ 0.132 µM)	0.003 (≈ 0.0079 µM)	0.2	0.006 (≈ 0.0158 µM)	1	0.025 (≈ 0.0658 µM)	33	0.025 (≈ 0.0658 µM)	0.4 (≈ 1.05 µM)	0.003 (≈ 0.0079 µM)	0.003 (≈ 0.0079 µM)	0.003 (≈ 0.0079 µM)	5	0.05 (≈ 0.132 µM)	–	–
NCC1CCN(c2cc3c(cc2F)c(=O)c(C(=O)O)cn3C2CC2)C1 (stereo not given)	0.1 (≈ 0.29 µM)	0.013 (≈ 0.0376 µM)	4	0.05 (≈ 0.145 µM)	2	0.05 (≈ 0.145 µM)	> 100	0.1 (≈ 0.29 µM)	0.8 (≈ 2.32 µM)	0.006 (≈ 0.0174 µM)	0.013 (≈ 0.0376 µM)	0.05 (≈ 0.145 µM)	> 100	0.2 (≈ 0.579 µM)	–	–
NCC1CCN(c2nc3c(cc2F)c(=O)c(C(=O)O)cn3C2CC2)C1 (stereo not given)	0.1 (≈ 0.289 µM)	0.1 (≈ 0.289 µM)	4	0.025 (≈ 0.0722 µM)	1	0.05 (≈ 0.144 µM)	17	0.1 (≈ 0.289 µM)	0.2 (≈ 0.577 µM)	0.003 (≈ 0.00866 µM)	0.025 (≈ 0.0722 µM)	0.1 (≈ 0.289 µM)	39	0.4 (≈ 1.15 µM)	42 (≈ 121 µM)	–
NC1CCN(c2c(F)cc3c(=O)c(C(=O)O)cn(C4CC4)c3c2F)C1 (stereo not given)	0.025 (≈ 0.0716 µM)	0.05 (≈ 0.143 µM)	2	0.05 (≈ 0.143 µM)	0.2	0.013 (≈ 0.0372 µM)	1	0.025 (≈ 0.0716 µM)	0.1 (≈ 0.286 µM)	0.025 (≈ 0.0716 µM)	0.05 (≈ 0.143 µM)	0.05 (≈ 0.143 µM)	8	0.05 (≈ 0.143 µM)	–	3
COc1c(N2CCC(CN)C2)c(F)cc2c(=O)c(C(=O)O)cn(C3CC3)c12 (stereo not given)	0.1 (≈ 0.266 µM)	0.003 (≈ 0.00799 µM)	0.6	0.013 (≈ 0.0346 µM)	–	0.05 (≈ 0.133 µM)	–	0.05 (≈ 0.133 µM)	0.8 (≈ 2.13 µM)	0.003 (≈ 0.00799 µM)	0.003 (≈ 0.00799 µM)	0.025 (≈ 0.0666 µM)	11	0.1 (≈ 0.266 µM)	–	–
C[C@H](N)C1CCN(c2nc3c(cc2F)c(=O)c(C(=O)O)cn3C2CC2)C1 (stereo not given in full)	0.1 (≈ 0.277 µM)	0.006 (≈ 0.0166 µM)	2	0.05 (≈ 0.139 µM)	1	0.05 (≈ 0.139 µM)	6	0.05 (≈ 0.139 µM)	0.8 (≈ 2.22 µM)	0.006 (≈ 0.0166 µM)	0.013 (≈ 0.0361 µM)	0.05 (≈ 0.139 µM)	14	0.4 (≈ 1.11 µM)	100 (≈ 277 µM)	67
CC(C)(N)[C@@H]1CCN(c2nc3c(cc2F)c(=O)c(C(=O)O)cn3C2CC2)C1.Cl	0.2	0.006	1	0.05	1	0.05	5	0.1	1.6	0.003	0.013	0.1	4	0.4	130	73
CC(C)(N)[C@@H]1CCN(c2c(F)cc3c(=O)c(C(=O)O)cn(C4CC4)c3c2Cl)C1.Cl	0.1	0.003	0.1	0.013	1	0.05	8	0.05	0.8	0.003	0.003	0.006	2	0.2	< 8	–
CC(C)(N)[C@@H]1CCN(c2nc3c(cc2F)c(=O)c(C(=O)O)cn3-c2ccc(F)cc2F)C1.Cl	0.4	0.05	–	0.1	–	0.2	–	0.2	3.1	0.025	0.05	0.05	–	0.8	–	–
COc1c(N2CC[C@@H](C(C)(C)N)C2)c(F)cc2c(=O)c(C(=O)O)cn(C3CC3)c12.Cl	0.2	0.003	0.6	0.013	3	0.1	26	0.1	1.6	0.003	0.003	0.013	2	0.4	18	–
CC(C)(N)[C@@H]1CCN(c2cc3c(cc2F)c(=O)c(C(=O)O)cn3C2CC2)C1.Cl	0.1	0.003	1	0.025	2	0.05	18	0.05	0.8	0.006	0.003	0.05	20	0.2	190	–
CC(C)(N)[C@H]1CCN(c2cc3c(cc2F)c(=O)c(C(=O)O)cn3C2CC2)C1.Cl	0.8	0.2	13	0.4	–	0.4	–	0.4	3.1	0.1	0.2	0.4	> 100	1.6	–	–
CC(C)(N)[C@H]1CCN(c2nc3c(cc2F)c(=O)c(C(=O)O)cn3-c2ccc(F)cc2F)C1.Cl	0.8	0.4	–	0.4	–	0.4	–	0.4	3.1	0.1	0.4	0.4	–	1.6	–	–
COc1c(N2CC[C@H](C(C)(C)N)C2)c(F)cc2c(=O)c(C(=O)O)cn(C3CC3)c12.Cl	0.4	0.025	3	0.05	–	0.2	–	0.2	3.1	0.013	0.025	0.05	29	0.8	> 500	–
CC(C)(N)[C@H]1CCN(c2c(F)cc3c(=O)c(C(=O)O)cn(C4CC4)c3c2Cl)C1.Cl	0.2	0.013	4	0.05	4	0.1	27	0.1	1.6	0.013	0.025	0.025	13	0.4	–	–
CC(C)(N)[C@H]1CCN(c2nc3c(cc2F)c(=O)c(C(=O)O)cn3C2CC2)C1.Cl	0.4	0.05	6	0.1	3	0.2	10	0.2	3.1	0.025	0.1	0.1	32	0.8	–	55
NCC1CCN(c2nc3c(cc2F)c(=O)c(C(=O)O)cn3-c2ccc(F)cc2F)C1 (stereo not given)	0.1 (≈ 0.239 µM)	0.025 (≈ 0.0598 µM)	–	0.025 (≈ 0.0598 µM)	–	0.05 (≈ 0.12 µM)	–	0.05 (≈ 0.12 µM)	0.4 (≈ 0.956 µM)	0.013 (≈ 0.0311 µM)	0.025 (≈ 0.0598 µM)	0.05 (≈ 0.12 µM)	–	0.2 (≈ 0.478 µM)	–	–
C[C@@H](N)C1CCN(c2nc3c(cc2F)c(=O)c(C(=O)O)cn3C2CC2)C1 (stereo not given in full)	0.05 (≈ 0.139 µM)	0.003 (≈ 0.00832 µM)	1	0.013 (≈ 0.0361 µM)	0.4	0.025 (≈ 0.0694 µM)	2	0.05 (≈ 0.139 µM)	0.4 (≈ 1.11 µM)	0.003 (≈ 0.00832 µM)	0.013 (≈ 0.0361 µM)	0.025 (≈ 0.0694 µM)	3	0.1 (≈ 0.277 µM)	33 (≈ 91.6 µM)	30
O=C(O)c1cn(C2CC2)c2cc(N3CCNCC3)c(F)cc2c1=O [CIPROFLOXACIN]	0.05 (≈ 0.151 µM)	1.6 (≈ 4.83 µM)	19	0.8 (≈ 2.41 µM)	0.3	–	1	–	0.4 (≈ 1.21 µM)	0.2 (≈ 0.604 µM)	0.8 (≈ 2.41 µM)	3.1 (≈ 9.36 µM)	180	0.1 (≈ 0.302 µM)	–	> 100
